Test results as given in PubChem BioAssay AID624082 (The Scripps Research Institute Molecular Screening Center, 2012).
The source made the active and inactive calls.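 The calls were made as follows: active = MIC showing a fourfold drop that lands at or below 10 µM; inactive = fourfold-lowered MIC still above 10 µM.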

Experiments:
[1] = test system: K. pneumoniae BAA-2146 NDM-1, imipenem synergy, growth MIC; assay: bacterial growth inhibition in synergy with imipenem – BAA-2146, NDM-1 transformed, nonselective, MIC fold reduction, VIM-2 MBL inhibitor project, late-stage follow-up (AID 624082)
How it was run: (§1)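 Test system: log-phase bacterial culture in a checkerboard broth microdilution; Buffer or medium: CAMHB; Also added: imipenem, two-fold titration series; Doses: test compound two-fold serial titration, crossed with imipenem titration; Incubation: ≥18 h aerobic incubation at 37 °C; Read-out basis: minimum inhibitory concentration called by CLSI criteria.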

[2] = as above; settings: K. pneumoniae BAA-2146 NDM-1, imipenem synergy, growth MIC; measured here: max imipenem fold potentiation; stronger effect = higher value
How it was run: as §1

Compound	MIC [1]	fold potentiation [2]
O=C(CN1C(=O)/C(=C/c2c(Cl)cccc2Cl)SC1=S)NN1CCN(C(=O)c2ccccc2)CC1	> 50 µM (inactive)	
O=C(CN1C(=O)/C(=C/c2c(Cl)cccc2Cl)SC1=S)NN1CCNCC1	> 50 µM (inactive)	
O=C(CN1C(=O)/C(=C/c2c(Cl)cccc2Cl)SC1=S)NN1CCN(Cc2ccccc2)CC1	> 50 µM (inactive)	
O=C(CN1C(=O)/C(=C/c2c(Cl)ccc(Cl)c2Cl)SC1=S)NCc1ccccn1	> 50 µM (inactive)	
O=C(O)CN1C(=O)/C(=C/c2c(Cl)cccc2Cl)SC1=S	> 100 µM (inactive)	
CN1CCN(NC(=O)CN2C(=O)/C(=C/c3c(F)cccc3C(F)(F)F)SC2=S)CC1	> 50 µM (inactive)	2
CC(C)N1CCN(NC(=O)CN2C(=O)/C(=C/c3c(Cl)cccc3Cl)SC2=S)CC1	> 50 µM (inactive)	
CN1CCN(NC(=O)CN2C(=O)/C(=C/c3c(Cl)ccc(Cl)c3Cl)SC2=S)CC1	> 50 µM (inactive)	2
CN1CCN(NC(=O)CN2C(=O)/C(=C/c3c(C(F)(F)F)ccc(Cl)c3Cl)SC2=S)CC1	> 50 µM (inactive)	2
CCN(CC)OC(=O)CN1C(=O)/C(=C/c2c(Cl)cccc2Cl)SC1=S	> 100 µM (inactive)	
CN1CCN(NC(=O)CN2C(=O)/C(=C/c3c(Cl)cccc3Cl)SC2=S)CC1	> 100 µM (inactive)	2
CC(C)(C)OC(=O)N1CCN(NC(=O)CN2C(=O)/C(=C/c3c(Cl)ccc(Cl)c3Cl)SC2=S)CC1	> 50 µM (inactive)	
O=C(CN1C(=O)/C(=C/c2c(Cl)ccc(Cl)c2Cl)SC1=S)NN1CCNCC1	> 50 µM (inactive)	2
CN1CCN(NC(=O)CN2C(=O)/C(=C/c3c(F)cccc3Cl)SC2=S)CC1	> 50 µM (inactive)	2
O=C(CN1C(=O)/C(=C/c2c(Cl)cccc2Cl)SC1=S)NCc1ccccn1	> 100 µM (inactive)	
CN1CCN(C(=O)CN2C(=O)/C(=C/c3c(Cl)ccc(Cl)c3Cl)SC2=S)CC1	> 50 µM (inactive)	
CC(C)(C)OC(=O)N1CCN(NC(=O)CN2C(=O)/C(=C/c3c(Cl)cccc3Cl)SC2=S)CC1	> 100 µM (inactive)	
CC(=O)N1CCN(NC(=O)CN2C(=O)/C(=C/c3c(Cl)cccc3Cl)SC2=S)CC1	> 50 µM (inactive)	
O=C(CN1C(=O)/C(=C/c2c(Cl)ccc(Cl)c2Cl)SC1=S)NN1CCCCC1	> 50 µM (inactive)	
O=C(O)CN1C(=O)/C(=C/c2c(F)cccc2C(F)(F)F)SC1=S	> 50 µM (inactive)	
CN1CCN(NC(=O)CN2C(=O)/C(=C/c3c(Cl)ccc(C(F)(F)F)c3Cl)SC2=S)CC1	> 50 µM (inactive)	2
